Key:
Mus musculus [1] = species on record: Mus musculus; experiment: Concentration that reduces Friend murine leukemia virus titer by 50%; assay type: functional, organism-based
Method in brief: (§1)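 SC-1 cells (1 × 10^4/well) were pretreated with polybrene, infected 2 h at 37 °C with F-MuLV or R-MuLV in EMEM-5 with 8 µg/mL polybrene, washed, and refed with analogue for 72 h. They were then UV-irradiated and overlaid with XC cells (2 × 10^5) for 48 h, fixed and stained with crystal violet. Multinucleated cells were counted and EC50 was taken by linear regression versus untreated cultures.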

Mus musculus [2] = species on record: Mus musculus; experiment: Cytotoxicity was evaluated; assay type: functional
Method in brief: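 SC-1 cells (1 × 10^4 cells/mL) were seeded, incubated overnight at 37 °C, refed with EMEM-10 and given diluted analogue in triplicate for 72 h at 37 °C. Cells were trypsinized and counted in a Coulter counter. The mean of three wells gave percent of control count, and IC50 was calculated by linear regression.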

Mus musculus [3] = species on record: Mus musculus; experiment: Concentration that reduces Rauscher murine leukemia virus titer by 50%; assay type: functional, organism-based; method in brief: as §1
[4] = Selectivity index is the ratio of IC50 to EC50 of F-MuLV.; assay type: functional
[5] = Selectivity index which is the ratio of IC50 to EC50 of R-MuLV.; assay type: functional
L1210 [6] = experiment: Inhibitory activity against murine leukemia L1210 cells; assay type: functional, cell-based; settings: Mus musculus
Homo sapiens [7] = species on record: Homo sapiens; experiment: Cytotoxicity was evaluated against C116 human solid tumor at 500 ug/disk.; assay type: functional
Method in brief: (§2)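 Disk zone assay: analogue dilutions on 6.5 mm paper disks were placed on dishes with a 0.8% agar bottom layer and a 0.44% soft-agar top layer of tumor cells (≤1 × 10^5/plate) in Fishers-CMRL-1066 with 12% horse serum. Plates were incubated 6-10 days and the inhibition zone was measured by microscope; 200 zone units = 6 mm.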

MC-38 [8] = experiment: Cytotoxicity was evaluated against C38 solid tumor of mouse at 500 ug/disk.; assay type: functional; parameters: unit not given beside the values; method in brief: as §2
[9] = Cytotoxicity was evaluated against low malignancy line at 1000 ug/disk.; assay type: functional; method in brief: as §2
L1210 [10] = experiment: Cytotoxicity was evaluated against L1210 leukemia cell line at 1000 ug/disk.; assay type: functional, Mus musculus; method in brief: as §2
L1210 [11] = experiment: Compound were evaluated for inhibition of macromolecular synthesis in murine leukemia L1210 cells at 1 hour against DNA.; assay type: functional, Mus musculus; parameters: scale not given: the % may be the effect or the level left
L1210 [12] = experiment: Compound were evaluated for inhibition of macromolecular synthesis in murine leukemia L1210 cells at 1 hour against Protein; assay type: functional, Mus musculus; parameters: scale not given: the % may be the effect or the level left
L1210 [13] = experiment: Compound were evaluated for inhibition of macromolecular synthesis in murine leukemia L1210 cells at 1 hour against RNA.; assay type: functional, Mus musculus; parameters: scale not given: the % may be the effect or the level left
L1210 [14] = experiment: Compound were evaluated for inhibition of macromolecular synthesis in murine leukemia L1210 cells at 4 hour against Protein; assay type: functional, Mus musculus; parameters: scale not given: the % may be the effect or the level left
L1210 [15] = experiment: Compound were evaluated for inhibition of macromolecular synthesis in murine leukemia L1210 cells at 4 hour against RNA.; assay type: functional, Mus musculus; parameters: scale not given: the % may be the effect or the level left
L1210 [16] = experiment: Compound were evaluated for inhibition of macromolecular synthesis in murine leukemia L1210 cells at 4 hour against DNA.; assay type: functional, Mus musculus; parameters: scale not given: the % may be the effect or the level left
L1210 [17] = experiment: Cytotoxicity was evaluated against L1210 leukemia cell line at 500 ug/disk.; assay type: functional, Mus musculus; method in brief: as §2
[18] = Cytotoxicity was evaluated against low malignancy line at 500 ug/disk.; assay type: functional; method in brief: as §2
Homo sapiens [19] = species on record: Homo sapiens; experiment: Cytotoxicity was evaluated against C116 human solid tumor at 1.5 ug/disk.; assay type: functional; method in brief: as §2
MC-38 [20] = experiment: Cytotoxicity was evaluated against C38 solid tumor of mouse at 1.5 ug/disk.; assay type: functional; method in brief: as §2
[21] = Cytotoxicity was evaluated against CO9 solid tumor of mouse at 1.5 ug/disk.; assay type: functional; method in brief: as §2
Homo sapiens [22] = species on record: Homo sapiens; experiment: Cytotoxicity was evaluated against H125 human solid tumor at 1.5 ug/disk.; assay type: functional; method in brief: as §2
[23] = Cytotoxicity was evaluated against low malignancy line at 1.5 ug/disk.; assay type: functional; method in brief: as §2
Homo sapiens [24] = species on record: Homo sapiens; experiment: Cytotoxicity was evaluated against PO1 human solid tumor at 1.5 ug/disk.; assay type: functional; method in brief: as §2
PO3 [25] = experiment: Cytotoxicity was evaluated against PO3 cell line at 1.5 ug/disk.; assay type: functional, Mus musculus; method in brief: as §2
[26] = Cytotoxicity was evaluated against low malignancy line at 250 ug/disk.; assay type: functional; method in brief: as §2
L1210 [27] = experiment: Cytotoxicity was evaluated against L1210 leukemia cell line at 250 ug/disk.; assay type: functional, Mus musculus; method in brief: as §2
PO3 [28] = experiment: Cytotoxicity was evaluated against PO3 cell line at 250 ug/disk.; assay type: functional, Mus musculus; method in brief: as §2
PO3 [29] = experiment: Cytotoxicity was evaluated against PO3 cell line at 1000 ug/disk.; assay type: functional, Mus musculus; method in brief: as §2
Homo sapiens [30] = species on record: Homo sapiens; experiment: Cytotoxicity was evaluated against H125 human solid tumor at 500 ug/disk.; assay type: functional; method in brief: as §2
PO3 [31] = experiment: Cytotoxicity was evaluated against PO3 cell line at 1000 ug/disk.

`Nc1ncnc2c1ncn2[C@H]1CC[C@@H](CO)O1` showed an EC50 (Mus musculus [1]) of 1 µM, an IC50 (Mus musculus [2]) of 83.8 µM and an EC50 (Mus musculus [3]) of 2.6 µM. It also gave an SI [4] of 83.8 and an SI [5] of 32.2.
`NC1=NC(N)c2c(ncn2CC#CCO)N1` (stereo not given) showed an IC50 (L1210 [6]) of 200 µM.
Compound `Nc1ncnc2c1ncn2/C=C/CCO` has an EC50 (Mus musculus [1]) of 127 µM, an IC50 (L1210 [6]) of 100 µM and an IC50 (Mus musculus [2]) of 304 µM. The EC50 (Mus musculus [3]) was 181 µM, the SI [4] was 2.4 and the SI [5] was 1.7.
`NC(=O)c1ncn([C@@H]2O[C@H](CO)[C@@H](O)[C@H]2O)n1` [RIBAVIRIN] gave an EC50 (Mus musculus [1]) of 8.3 µM, an IC50 (Mus musculus [2]) of 52 µM and an EC50 (Mus musculus [3]) of 32.1 µM. The SI [4] was 6.3 and the SI [5] was 1.6.
For `O=c1[nH]c(=O)n2c3c1ncn3CC=CC2`, the IC50 (L1210 [6]) was over 1000 µM.
For `Nc1ncnc2c1ncn2CCCCCl`, the IC50 (L1210 [6]) was over 440 µM.
`Cc1cn(CC#CCO)c(=O)[nH]c1=O` gave an IC50 (L1210 [6]) of over 500 µM.
`Cc1cn(C=C=CCO)c(=O)nc1N` showed a Cytotoxicity (Homo sapiens [7]) of 500, a Cytotoxicity (MC-38 [8]) of 520 and a Cytotoxicity [9] of 550. For the same compound, the Cytotoxicity (L1210 [10]) was 500 and the IC50 (L1210 [6]) was 620 µM.
Compound `Nc1ncnc2c1ncn2C/C=C\CCl` has a Cytotoxicity (MC-38 [8]) of 280, a Control (L1210 [11]) of 80% and a Control (L1210 [12]) of 99%. For the same compound, the Control (L1210 [13]) was 98%, the Control (L1210 [14]) was 60% and the Control (L1210 [15]) was 73%. For the same compound, the Control (L1210 [16]) was 68%, the Cytotoxicity (L1210 [17]) was 220 and the Cytotoxicity [18] was 200. It also gave an IC50 (L1210 [6]) of 22 µM.
With `Nc1ncnc2c1ncn2[C@@H]1C=C(CO)[C@@H](O)[C@H]1O` [NEOPLANOCIN A] the Cytotoxicity (Homo sapiens [19]) was 340, the Cytotoxicity (MC-38 [20]) was 0 and the Cytotoxicity [21] was 40. It also gave a Cytotoxicity (Homo sapiens [22]) of 400, a Cytotoxicity [23] of 100 and a Cytotoxicity (Homo sapiens [24]) of 0. It also gave a Cytotoxicity (PO3 [25]) of 80.
For `Nc1ncnc2c1ncn2C/C=C\CO`, the EC50 (Mus musculus [1]) was 175 µM, the Cytotoxicity [26] was 240 and the Cytotoxicity (L1210 [27]) was 200. The IC50 (L1210 [6]) was 490 µM, the IC50 (Mus musculus [2]) was over 300 µM and the EC50 (Mus musculus [3]) was 124 µM. It also gave an SI [4] of over 1.7, an SI [5] of over 2.4 and a Cytotoxicity (PO3 [28]) of 260.
Work on `Nc1nc(O)c2ncn(CC#CCO)c2n1` yielded a Cytotoxicity (L1210 [10]) of 220, an IC50 (L1210 [6]) of 210 µM and a Cytotoxicity (PO3 [29]) of 210.
With `Nc1ncnc2c1ncn2C/C=C/CCl` the Cytotoxicity (MC-38 [8]) was 600, the Cytotoxicity (L1210 [17]) was 630 and the Cytotoxicity [18] was 400. The IC50 (L1210 [6]) was 45 µM.
With `Nc1ccn(C/C=C/CO)c(=O)n1` the IC50 (L1210 [6]) was over 550 µM.
Compound `Nc1ccn(C/C=C\CO)c(=O)n1` has an IC50 (L1210 [6]) of over 1000 µM.
For `Nc1ncnc2c1ncn2C=C=CCCl`, the Cytotoxicity (Homo sapiens [7]) was 300, the Cytotoxicity (MC-38 [8]) was 400 and the Cytotoxicity (Homo sapiens [30]) was 300. For the same compound, the Cytotoxicity (L1210 [17]) was 280, the Cytotoxicity [18] was 280 and the IC50 (L1210 [6]) was 45 µM. The Cytotoxicity (PO3 [31]) was 300.
`Nc1nc(O)c2ncn(C/C=C\CO)c2n1` gave an IC50 (L1210 [6]) of 680 µM.
For `Nc1nc(O)c2ncn(C3C=CCO3)c2n1` (stereo not given), the IC50 (L1210 [6]) was over 350 µM.
`Cc1cn(C/C=C\CO)c(=O)[nH]c1=O` showed an IC50 (L1210 [6]) of over 1000 µM.
With `Cc1cn([C@H]2C[C@H](N=[N+]=[N-])[C@@H](CO)O2)c(=O)[nH]c1=O` [ZIDOVUDINE] the EC50 (Mus musculus [1]) was 0.035 µM, the IC50 (Mus musculus [2]) was 594 µM and the EC50 (Mus musculus [3]) was 0.046 µM. For the same compound, the SI [4] was 17000 and the SI [5] was 12900.

Reference: ChEMBL document CHEMBL1125745, “Unsaturated and carbocyclic nucleoside analogues: synthesis, antitumor, and antiviral activity” (J Med Chem, 1991)
